In ChEMBL document CHEMBL4038305, “Benzoxaborole Antimalarial Agents. Part 5. Lead Optimization of Novel Amide Pyrazinyloxy Benzoxaboroles and Identification of a Preclinical Candidate” (J Med Chem, 2017) one finds IC50 data, which are given here for 37 compounds.

Experiment [1] deals with Plasmodium falciparum. The experiment can be described thus: Antimalarial activity against chloroquine-sensitive Plasmodium falciparum 3D7 infected in human erythrocytes assessed as reduction in [3H]-hypoxanthine incorporation preincubated for 24 hrs followed by [3H]-hypoxanthine addition measured after 24 hrs by scintillation counting method. In kind it is functional, cell-based. The method in brief:
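P. falciparum 3D7 cultures were exposed to the compound for 48 h, with atovaquone as the reference control. IC50 was taken from three replicates.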

Experiment [2] has as its system Plasmodium falciparum. The experiment can be described thus: Antimalarial activity against chloroquine-resistant Plasmodium falciparum W2 infected in human erythrocytes after 48 hrs by YOYO-1 dye based flow cytometric analysis. Conditions: W2, 48 h. In kind it is functional, cell-based. The method in brief:
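P. falciparum W2 cultures were exposed to the compound for 48 h, with artemisinin and chloroquine as reference controls. IC50 was taken from two independent replicates.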

Regarding `Cc1c(Oc2cnc(C(=O)N[C@@H](C)C(C)(C)O)cn2)ccc2c1B(O)OC2`, the IC50 came out at 327 nM in experiment [1] and 202 nM in experiment [2].

For the compound `Cc1c(Oc2cnc(C(=O)N[C@H](CO)C3CC3)cn2)ccc2c1B(O)OC2`, the concentration for half-maximal inhibition (IC50) in experiment [1] worked out at 1090 nM; in experiment [2], 643 nM.

As to `Cc1c(Oc2cnc(C(=O)N[C@@H]3CCC[C@H]3O)cn2)ccc2c1B(O)OC2`, the IC50 in experiment [1] was determined as 245 nM; in experiment [2] it was 133 nM.

Turning to `COC[C@H](CO)NC(=O)c1cnc(Oc2ccc3c(c2C)B(O)OC3)cn1`, the IC50 in experiment [1] was determined as 796 nM; in experiment [2], 455 nM.

Take `Cc1c(Oc2cnc(C(=O)N[C@@H](C)CO)cn2)ccc2c1B(O)OC2`: the values for the IC50 in experiment [1] and in experiment [2] were 808 nM and 844 nM, respectively.

As to `Cc1c(Oc2cnc(C(=O)N[C@H](C)CO)cn2)ccc2c1B(O)OC2`, the values for the IC50 in experiment [1] and in experiment [2] were 848 nM and 944 nM, respectively.

For `CSC[C@H](CO)NC(=O)c1cnc(Oc2ccc3c(c2C)B(O)OC3)cn1`, the IC50 in experiment [1] turned out to be 74 nM; in experiment [2] it was 37 nM.

For the compound `Cc1c(Oc2cnc(C(=O)N(CCO)CCO)cn2)ccc2c1B(O)OC2`, the IC50 in experiment [1] was determined as 184 nM; in experiment [2] it was 328 nM.

On to `Cc1c(Oc2cnc(C(=O)N3CCC(C)(O)C3)cn2)ccc2c1B(O)OC2` (centres undefined), for which the IC50 in experiment [1] was determined as 314 nM; in experiment [2], 139 nM.

In the case of `CCCC[C@H](CO)NC(=O)c1cnc(Oc2ccc3c(c2C)B(O)OC3)cn1`, the IC50 in experiment [1] worked out at 215 nM; in experiment [2], 84.9 nM.

As to `Cc1c(Oc2cnc(C(=O)N[C@H]3CCC[C@@H]3O)cn2)ccc2c1B(O)OC2`, the IC50 in experiment [1] turned out to be 537 nM; in experiment [2], 149 nM.

Consider `CCC[C@H](NC(=O)c1cnc(Oc2ccc3c(c2C)B(O)OC3)cn1)C(C)(C)O`, for which the IC50 is 217 nM in experiment [1] and 129 nM in experiment [2].

Consider `CCC[C@H](CO)N(C)C(=O)c1cnc(Oc2ccc3c(c2C)B(O)OC3)cn1`, for which the IC50 in experiment [1] stood at 252 nM; in experiment [2], 48.1 nM.

On to `Cc1c(Oc2cnc(C(=O)N[C@@H]3CCC[C@@H]3O)cn2)ccc2c1B(O)OC2` (relative stereo), for which the figures for the IC50 in experiment [1] and in experiment [2] were 181 nM and 292 nM, respectively.

`Cc1c(Oc2cnc(C(=O)N3CCNC[C@H]3CO)cn2)ccc2c1B(O)OC2`: the values for the IC50 in experiment [1] and in experiment [2] were 171 nM and 98.2 nM, respectively.

Take `CCC[C@@H](NC(=O)c1cnc(Oc2ccc3c(c2C)B(O)OC3)cn1)C(C)(C)O`: the IC50 in experiment [1] amounted to 553 nM; in experiment [2], 260 nM.

Take `Cc1c(Oc2cnc(C(=O)NC(C)(C)CO)cn2)ccc2c1B(O)OC2`: the IC50 was determined as 425 nM in experiment [1] and 290 nM in experiment [2].

As to `CCC[C@@H](CO)NC(=O)c1cnc(Oc2ccc3c(c2C)B(O)OC3)cn1`, the IC50 came to 715 nM in experiment [1] and 297 nM in experiment [2].

As to `Cc1c(Oc2cnc(C(=O)N[C@@H](CO)CCC(F)(F)F)cn2)ccc2c1B(O)OC2`, the results for the IC50 in experiment [1] and in experiment [2] were 480 nM and 230 nM, respectively.

As for `CC[C@@H](NC(=O)c1cnc(Oc2ccc3c(c2C)B(O)OC3)cn1)C(C)(C)O`, the IC50 in experiment [1] was 222 nM; in experiment [2], 91.8 nM.

As for `CC[C@@H](CO)NC(=O)c1cnc(Oc2ccc3c(c2C)B(O)OC3)cn1`, the values for the IC50 in experiment [1] and in experiment [2] were 801 nM and 704 nM, respectively.

Consider `Cc1c(Oc2cnc(C(=O)N(C)CCO)cn2)ccc2c1B(O)OC2`, for which the results for the IC50 in experiment [1] and in experiment [2] were 437 nM and 262 nM, respectively.

Consider `Cc1c(Oc2cnc(C(=O)N[C@H](CO)C(C)C)cn2)ccc2c1B(O)OC2`, for which the IC50 in experiment [1] is 1990 nM; in experiment [2], 774 nM.

With `Cc1c(Oc2cnc(C(=O)NC3(CO)CC3)cn2)ccc2c1B(O)OC2`, the IC50 in experiment [1] turned out to be 1500 nM; in experiment [2] it was 2010 nM.

For `Cc1c(Oc2cnc(C(=O)N[C@@H](CO)CS(C)(=O)=O)cn2)ccc2c1B(O)OC2`, the IC50 was determined as 472 nM in experiment [1] and 180 nM in experiment [2].

On to `COCCNC(=O)c1cnc(Oc2ccc3c(c2C)B(O)OC3)cn1`, for which the values for the IC50 in experiment [1] and in experiment [2] were 644 nM and 788 nM, respectively.

With `Cc1c(Oc2cnc(C(=O)NCC(C)O)cn2)ccc2c1B(O)OC2` (centres undefined), the IC50 is 1100 nM in experiment [1] and 1280 nM in experiment [2].

Consider `Cc1c(Oc2cnc(C(=O)N[C@@H](CO)c3ccccc3)cn2)ccc2c1B(O)OC2`, for which the IC50 came to 161 nM in experiment [1] and 103 nM in experiment [2].

As to `Cc1c(Oc2cnc(C(=O)NCC(C)(C)O)cn2)ccc2c1B(O)OC2`, the IC50 in experiment [1] was found to be 554 nM; in experiment [2], 334 nM.

With `CC[C@H](NC(=O)c1cnc(Oc2ccc3c(c2C)B(O)OC3)cn1)C(C)(C)O`, the IC50 turned out to be 829 nM in experiment [1] and 279 nM in experiment [2].

For the compound `Cc1c(Oc2cnc(C(=O)NC(C)C(C)O)cn2)ccc2c1B(O)OC2` (centres undefined), the figures for the IC50 in experiment [1] and in experiment [2] were 1460 nM and 513 nM, respectively.

For `Cc1c(Oc2cnc(C(=O)N[C@@H](CO)Cc3ccccc3)cn2)ccc2c1B(O)OC2`, the IC50 came to 505 nM in experiment [1] and 115 nM in experiment [2].

Take `Cc1c(Oc2cnc(C(=O)N3CCNC[C@@H]3CO)cn2)ccc2c1B(O)OC2`: the IC50 in experiment [1] is 151 nM; in experiment [2], 103 nM.

Take `Cc1c(Oc2cnc(C(=O)N[C@@H](CO)C3CC3)cn2)ccc2c1B(O)OC2`: the IC50 in experiment [1] was 587 nM; in experiment [2], 492 nM.

As for `Cc1c(Oc2cnc(C(=O)N[C@H](CO)CCC(F)(F)F)cn2)ccc2c1B(O)OC2`, the values for the 50% inhibitory concentration (IC50) in experiment [1] and in experiment [2] were 959 nM and 352 nM, respectively.

In the case of `Cc1c(Oc2cnc(C(=O)N[C@H](CO)CC(F)(F)F)cn2)ccc2c1B(O)OC2`, the IC50 in experiment [1] was determined as 31 nM; in experiment [2] it was 350 nM.

Take `Cc1c(Oc2cnc(C(=O)N[C@H](C)C(C)(C)O)cn2)ccc2c1B(O)OC2`: the IC50 in experiment [1] was 374 nM; in experiment [2] it was 265 nM.
